This is an account of results in publication PMC5055850 (Bioorganic & medicinal chemistry, 2016).

Format in all cases: cell-based
In one test the target is T1, FPR2 (Homo sapiens, UniProt P25090).
T1 sequence (P25090 1-351): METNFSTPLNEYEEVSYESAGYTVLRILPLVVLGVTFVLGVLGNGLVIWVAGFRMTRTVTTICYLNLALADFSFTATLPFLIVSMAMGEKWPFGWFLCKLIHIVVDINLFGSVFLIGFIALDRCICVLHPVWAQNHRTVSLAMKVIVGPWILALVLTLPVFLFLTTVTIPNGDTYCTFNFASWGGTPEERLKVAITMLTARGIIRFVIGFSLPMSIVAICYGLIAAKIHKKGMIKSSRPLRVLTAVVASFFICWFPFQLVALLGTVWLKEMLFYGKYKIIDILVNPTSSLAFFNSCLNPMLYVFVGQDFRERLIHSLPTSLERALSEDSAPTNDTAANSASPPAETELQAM
Put plainly: Ca2+ flux assay in FPR2-HL60 cells. The conditions noted are these: for FPR2-HL60 Efficacy: % of the response induced by 5 nM WKYMVm; for Emax: read-out: FPR2-HL60 Efficacy. The gist of the method: (§1)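 FPR1-, FPR2- or FPR3-transfected HL-60 cells grown in RPMI 1640 with 10% heat-inactivated FCS, 10 mM HEPES and G418 (1 mg/mL). Cells loaded with Fluo-4 AM (1.25 µg/mL final) for 30 min at 37 °C in the dark, then 2 × 10^5 cells/well. Fluorescence (ex 485/em 538 nm) read every 5 s for 240 s at room temperature. Peak rise over baseline normalized to 5 nM fMLF (FPR1) or 5 nM WKYMVm (FPR2, FPR3). EC50 from 5–6-point nonlinear fits, three independent experiments.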
A general note: Calcium assays in cells follow changes in intracellular calcium, usually with a dye or a luminescent sensor.

Test [1] relates to human polymorphonuclear neutrophils (hPMN). The test is described as follows: Ca2+ flux assay in human neutrophils. The conditions noted are these: for hPMN Efficacy: % of the response induced by 5 nM fMLF; for EC50: Homo sapiens, Polymorphonuclear neutrophil, read-out: hPMN EC50. The gist of the method: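 Neutrophils from healthy donors' blood, purified by dextran sedimentation, Histopaque 1077 gradient and hypotonic red-cell lysis (>95% pure, >98% viable). Cells in HBSS− with 10 mM HEPES were loaded with Fluo-4 AM (1.25 µg/mL final) for 30 min at 37 °C, then plated at 2 × 10^5 cells/well. Fluorescence (485/538 nm) read every 5 s for 240 s at room temperature. Peak change normalized to 5 nM fMLF. EC50 from 5–6-point nonlinear regression, three experiments.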

A further test has as its target T2, FPR1 (Homo sapiens, UniProt P21462).
T2 sequence (P21462 1-350): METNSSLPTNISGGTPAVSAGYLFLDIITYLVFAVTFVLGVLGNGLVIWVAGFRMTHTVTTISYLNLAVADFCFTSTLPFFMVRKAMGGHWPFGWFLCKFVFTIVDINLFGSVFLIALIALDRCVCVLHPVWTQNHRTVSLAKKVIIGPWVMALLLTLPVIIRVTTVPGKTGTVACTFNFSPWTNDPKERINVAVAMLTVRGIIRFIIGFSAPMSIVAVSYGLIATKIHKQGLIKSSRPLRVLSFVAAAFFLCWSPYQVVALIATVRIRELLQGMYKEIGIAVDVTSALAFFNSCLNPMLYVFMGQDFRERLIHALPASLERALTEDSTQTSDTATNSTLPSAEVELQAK
The test is described as follows: Ca2+ flux assay in FPR1-HL60 cells. The conditions noted are these: for FPR1-HL60 Efficacy: % of the response induced by 5 nM fMLF; for Emax: read-out: FPR1-HL60 Efficacy. The gist of the method:
as §1

Test [2] has as its system mouse polymorphonuclear neutrophils (mPMN). The test is described as follows: Ca2+ flux assay in mouse neutrophils. The conditions noted are these: for mPMN Efficacy: % of the response induced by 5 nM WKYMVm; for EC50: Mus musculus, Polymorphonuclear neutrophil, read-out: mPMN EC50. The gist of the method:
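Neutrophils taken from BALB/c mouse tibia and femur bone marrow. Isolated on a 45/50/55/62/81% Percoll gradient (1600g, 30 min, 10 °C), then Histopaque 1119 to remove red cells, and kept in HBSS−. Ca2+ fluorescence (485/538 nm) monitored every 5 s for 240 s at room temperature after compound addition. Maximal change over baseline normalized to 5 nM WKYMVm. EC50 from 5–6-point nonlinear regression, three independent experiments.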

The mark [3] stands for this setting: read-out: FPR2-HL60 EC50, Ca2+ flux, HL-60 cells transfected with FPR2.
Setting [4] is: read-out: FPR1-HL60 EC50, Ca2+ flux, HL-60 cells transfected with FPR1.
The mark [5] stands for this setting: FPR2-HL60 EC50, Ca2+ flux, HL-60 cells transfected with FPR2.

Like-named read-outs stand apart in the source and are kept apart here.

Turning to `CCCCCc1c(C)nn(CC(=O)Nc2ccc(Br)cc2)c(=O)c1Nc1cccc(OC)c1` [Compound 13d, N-(4-Bromophenyl)-2-[5-(3-methoxyphenylamino)-3-methyl-6-oxo-4-pentyldazin-1(6H)-yl]acetamide], the “FPR2-HL60 Efficacy” value on FPR2 worked out at 115%. The half-maximal effective concentration (EC50) was determined as 0.19 ± 0.018 µM at FPR2 (setting [3]) and 1.4 ± 0.34 µM at FPR1 (setting [4]). Besides, in test [1], the “hPMN Efficacy” value was 55%. For the same compound, on FPR1, the “FPR1-HL60 Efficacy” value stood at 95%.
Take `COc1cccc(Nc2cc(C)nn(CC(=O)Nc3ccc(Br)cc3)c2=O)c1` [Compound 29a, N-(4-Bromophenyl)-2-[5-(3-methoxyphenylamino)-3-methyl-6-oxopyridazin-1(6H)-yl]-acetamide]: the concentration giving a half-maximal response (EC50) at FPR2 (setting [5]) was 9.6 ± 2 µM; in test [1] it was 0.56 ± 0.12 µM; at FPR1 it was 0.24 ± 0.09 µM. Besides, the values for the Emax on FPR2 and at FPR1 were 65% and 120%, respectively.
For `CCC(=O)c1c(C)nn(CC(=O)Nc2ccc(Br)cc2)c(=O)c1Nc1cccc(OC)c1` [Compound 8b, N-(4-Bromophenyl)-2-[5-(3-methoxyphenylamino)-3-methyl-6-oxo-4-propionylpyridazin-1(6H)-yl]acetamide], the concentration giving a half-maximal response (EC50) on FPR2 (setting [5]) amounted to 0.78 ± 0.1 µM; in test [2] it was 8.4 ± 2.6 µM; in test [1] it was 5.5 ± 1.6 µM; on FPR1, 2.7 ± 0.8 µM. Moreover, the Emax was 190% at FPR2 and 130% at FPR1. In addition, the “mPMN Efficacy” value in test [2] is on record as 75%.
Turning to `CCOC(=O)c1c(C)nn(CC(=O)Nc2ccc(Br)cc2)c(=O)c1Nc1cccc(OC)c1` [Compound 19b, Ethyl 1-[(4-bromophenylcarbamoyl)methyl]-5-(3-methoxyphenylamino)-1,6-dihydro-3-methyl-6-oxopyridazine-4-carboxylate], the results for the EC50 (at FPR2 (setting [5]); in test [1]; on FPR1) were 1.9 ± 0.03 µM, 6.1 ± 1.7 µM and 2.5 ± 0.7 µM, respectively. For the same compound, the Emax at FPR2 was 110%; on FPR1, 90%.
For `COC(=O)c1c(C)nn(CC(=O)Nc2ccc(Br)cc2)c(=O)c1Nc1cccc(OC)c1` [Compound 19a, Methyl 1-[(4-bromophenylcarbamoyl)methyl]-5-(3-methoxyphenylamino)-1,6-dihydro-3-methyl-6-oxopyridazine-4-carboxylate], in that order: 2.3 ± 0.49 µM, 22.1 ± 5.3 µM, 4.4 ± 0.6 µM, 60% and 25%.
Take `COc1cccc(Nc2c(C(=O)C3CCCC3)c(C)nn(CC(=O)Nc3ccc(Br)cc3)c2=O)c1` [Compound 8e, N-(4-Bromophenyl)-2-[4–cyclopentanecarbonyl-5-(3-methoxyphenylamino)-3-methyl-6-oxopyridazin-1(6H)-yl]acetamide]: the EC50 on FPR2 (setting [5]) is 10.5 ± 2.1 µM; in test [2], 15.9 ± 4.9 µM; in test [1], 1.7 ± 0.4 µM; at FPR1 it was 1.6 ± 0.4 µM. For the same compound, the Emax at FPR2 was 60%; at FPR1 it was 110%. Besides, the “mPMN Efficacy” value in test [2] was found to be 120%.
With `COc1cccc(Nc2cc(C)cn(CC(=O)Nc3ccc(Br)cc3)c2=O)c1` [Compound 29b, N-(4-Bromophenyl)-2-[3-(3-methoxyphenylamino)-5-methyl-2-oxopyridin-1(2H)-yl]acetamide], the EC50 at FPR2 (setting [5]) was found to be 8.1 ± 1.7 µM; in test [1], 4.31 ± 0.4 µM; on FPR1, 2.5 ± 0.7 µM. For the same compound, the Emax at FPR2 was 75%; on FPR1 it was 110%.
As for `CCCCC(=O)c1c(C)nn(CC(=O)Nc2ccc(Br)cc2)c(=O)c1Nc1cccc(OC)c1` [Compound 8d, N-(4-Bromophenyl)-2-[5–(3-methoxyphenylamino)-3-methyl-6-oxo-4-pentanoylpyridazin-1(6H)-yl]acetamide], in test [2], the “mPMN Efficacy” value amounted to 105%. In addition, the results for the EC50 (in test [2]; in test [1]; at FPR1) were 24.1 ± 6.1 µM, 8 ± 2.6 µM and 15.6 ± 2.6 µM, respectively. Further, the Emax at FPR1 was 45%.
For the compound `CCCCc1c(C)nn(CC(=O)Nc2ccc(Br)cc2)c(=O)c1Nc1cccc(OC)c1` [Compound 13c, N-(4-Bromophenyl)-2-[4-butyl-5-(3-methoxyphenylamino)-3-methyl-6-oxopyridazin-1(6H)-yl]acetamide], the EC50 on FPR2 (setting [5]) came out at 4.5 ± 1.3 µM; in test [1] it was 1.4 ± 0.8 µM; on FPR1, 3.6 ± 1.1 µM. Moreover, the Emax was 30% on FPR2 and 65% on FPR1.
Regarding `Cc1nn(CC(=O)Nc2ccc(Br)cc2)c(=O)c(N)c1-c1cc[nH]n1` [Compound 25, 2-[5-Amino-3-methyl-6-oxo-4-(1H-pyrazol-3-yl)-6H-pyridazin-1-yl]-N-(4-bromo--phenyl)acetamide], the “FPR2-HL60 Efficacy” value on FPR2 is given as 60%. In addition, the concentration for a half-maximal effect (EC50) on FPR2 (setting [3]) was determined as 13.5 ± 1.8 µM; on FPR1 (setting [4]), 8.4 ± 1.5 µM. Further, in test [1], the “hPMN Efficacy” value is given as 140%. The “FPR1-HL60 Efficacy” value at FPR1 is listed as 135%.
With `CCCC(=O)c1c(C)nn(CC(=O)Nc2ccc(Br)cc2)c(=O)c1Nc1cccc(OC)c1` [Compound 8c, N-(4-Bromophenyl)-2-[4-butyryl-5-(3-methoxyphenylamino)-3-methyl-6-oxopyridazin-1(6H)-yl]acetamide], the half-maximal effective concentration (EC50) at FPR2 (setting [5]) is 8.1 ± 2.1 µM; in test [1] it was 24 ± 4.2 µM; on FPR1, 11.8 ± 3.5 µM. Besides, the values for the Emax at FPR2 and at FPR1 were 90% and 70%, respectively.
With `COc1cccc(Nc2c(C(=O)C3CCCCC3)c(C)nn(CC(=O)Nc3ccc(Br)cc3)c2=O)c1` [Compound 8f, N-(4-Bromophenyl)-2-[4-cyclohexanecarbonyl-5-(3-methoxyphenylamino)-3-methyl-6-oxopyridazin-1(6)-yl]acetamide], the “FPR2-HL60 Efficacy” value on FPR2 is 115%. The EC50 on FPR2 (setting [3]) is 8.7 ± 0.47 µM; on FPR1 (setting [4]) it was 10 ± 3.2 µM. Further, the “hPMN Efficacy” value in test [1] came to 120%. On FPR1, the “FPR1-HL60 Efficacy” value was 110%.
Consider `CCCc1c(C)nn(CC(=O)Nc2ccc(Br)cc2)c(=O)c1Nc1cccc(OC)c1` [Compound 13b, N-(4-Bromophenyl)-2-[5-(3-methoxyphenylamino)-3-methyl-6-oxo-4-propylpyridazin-1(6H)-yl]acetamide], for which the “FPR2-HL60 EC50” value on FPR2 (Ca2+ flux, HL-60 cells transfected with FPR2) is given as “completely devoid of activity”.
For the compound `Cc1nn(CC(=O)Nc2ccc(Br)cc2)c(=O)c(N)c1-c1ccn(C)n1` [Compound 26, 2-[5-Amino-3-methyl-4-(1-methyl-1H-pyrazol-3-yl)-6-oxopyridazin-1(6H)-yl]-N-(4-bromophenyl)acetamide], the 50% effective concentration (EC50) at FPR2 (setting [5]) was 1.9 ± 0.71 µM; in test [2] it was 5.6 ± 2.4 µM; in test [1] it was 3.5 ± 0.32 µM; on FPR1 it was 2.9 ± 0.14 µM. Further, the Emax at FPR2 is 40%; on FPR1 it was 75%. Besides, the “mPMN Efficacy” value in test [2] amounted to 45%.

The term EC50 denotes the midpoint of the concentration-response curve.
